According to ChEMBL document CHEMBL1641462, “Synthesis and in vivo evaluation of ¹⁸F-fluoroethyl GF120918 and XR9576 as positron emission tomography probes for assessing the function of drug efflux transporters” (Bioorg Med Chem, 2011):
One block for each compound: values may come before it.

Legend:
Kidney [1] = assay: Biodistribution in FVB mouse kidney assessed per gram of tissue at 1 to 4.8 MBq, iv after 60 mins; format: ADME, organism-based; settings: in vivo, 1 h
In short: (§1)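 Male FVB mice (8–10 weeks, 25–29 g) received tracer iv (1.0–4.8 MBq, 7.1–34 pmol). Killed by cervical dislocation at 5, 15, 30, 60 or 90 min. Blood taken by heart puncture; tissues dissected, weighed and gamma-counted. Activity decay-corrected to injection time and given as %ID/g; mean ± SD, n = 4 per time point.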

Bone [2] = assay: Biodistribution in FVB mouse bone assessed per gram of tissue at 1 to 4.8 MBq, iv after 30 mins; format: ADME, organism-based, Bone element; settings: in vivo, 0.5 h; in short: as §1
Kidney [3] = assay: Biodistribution in FVB mouse kidney assessed per gram of tissue at 1 to 4.8 MBq, iv after 30 mins; format: ADME, organism-based; settings: in vivo, 0.5 h; in short: as §1
Spleen [4] = assay: Biodistribution in FVB mouse spleen assessed per gram of tissue at 1 to 4.8 MBq, iv after 90 mins; format: ADME, organism-based; settings: in vivo, 1.5 h
In short: (§2)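 Male FVB mice (8–10 weeks, 25–29 g) given tracer 1.0–4.8 MBq/7.1–34 pmol iv; killed by cervical dislocation at set times (n = 4 per group). Blood by heart puncture; tissues dissected, weighed and gamma counted. Radioactivity decay-corrected to injection time, expressed as %ID/g, mean ± SD.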

Liver [5] = assay: Biodistribution in FVB mouse liver assessed per gram of tissue at 1 to 4.8 MBq, iv after 30 mins; format: ADME, organism-based; settings: in vivo, 0.5 h; in short: as §1
Brain [6] = assay: AUC (0 to 60 mins) in BCRP knockout mouse brain at 2.8 to 5.6 MBq, iv; format: ADME, organism-based; settings: in vivo
In short: (§3)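 Small-animal PET in male wild-type and knockout mice under isoflurane (1.0–1.5%), prone on the scanner bed. Tracer (2.8–5.6 MBq, 20–40 pmol) given iv, with or without co-injected GF120918 at 5 mg/kg. Dynamic 60-min list-mode scan. Decay-corrected SUV read from ROIs on brain, and on the ventricular cavity for blood. AUC taken over 0–60 min in SUV·min; n = 4 per group.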

Brain [7] = assay: Biodistribution in P-gp knockout mouse brain at 3.3 to 4.9 MBq, iv after up to 60 mins; format: ADME, organism-based; settings: in vivo, 1 h
Muscle tissue [8] = assay: Biodistribution in FVB mouse muscle assessed per gram of tissue at 1 to 4.8 MBq, iv after 60 mins; format: ADME, organism-based; settings: in vivo, 1 h; in short: as §1
Bone [9] = assay: Biodistribution in FVB mouse bone assessed per gram of tissue at 1 to 4.8 MBq, iv after 60 mins; format: ADME, organism-based, Bone element; settings: in vivo, 1 h; in short: as §1
Brain [10] = assay: Ratio of AUC (0 to 60 mins) in P-gp/BCRP knockout mouse brain to AUC (0 to 60 mins) in wild type mouse brain at 2.8 to 5.6 MBq, iv; format: ADME, organism-based; settings: in vivo
[11] = Biodistribution in FVB mouse small intestine assessed per gram of tissue at 1 to 4.8 MBq, iv after 15 mins; format: ADME, organism-based; settings: in vivo, 0.25 h; in short: as §2
[12] = Biodistribution in FVB mouse small intestine assessed per gram of tissue at 1 to 4.8 MBq, iv after 60 mins; format: ADME, organism-based; settings: in vivo, 1 h; in short: as §2
Brain [13] = assay: Biodistribution in FVB mouse brain assessed per gram of tissue at 1 to 4.8 MBq, iv after 5 mins; format: ADME, organism-based; settings: in vivo; in short: as §1
Spleen [14] = assay: Biodistribution in FVB mouse spleen assessed per gram of tissue at 1 to 4.8 MBq, iv after 30 mins; format: ADME, organism-based; settings: in vivo, 0.5 h; in short: as §2
Brain [15] = assay: Biodistribution in BCRP knockout mouse brain at 3.3 to 4.9 MBq, iv after up to 60 mins; format: ADME, organism-based; settings: in vivo, 1 h
Brain [16] = assay: AUC (0 to 60 mins) in wild type mouse brain at 2.8 to 5.6 MBq, iv; format: ADME, organism-based; settings: in vivo; in short: as §3
Heart [17] = assay: Biodistribution in FVB mouse heart assessed per gram of tissue at 1 to 4.8 MBq, iv after 60 mins; format: ADME, organism-based; settings: in vivo, 1 h; in short: as §1
Kidney [18] = assay: Biodistribution in FVB mouse kidney assessed per gram of tissue at 1 to 4.8 MBq, iv after 15 mins; format: ADME, organism-based; settings: in vivo, 0.25 h; in short: as §1
Pancreas [19] = assay: Biodistribution in FVB mouse pancreas assessed per gram of tissue at 1 to 4.8 MBq, iv after 30 mins; format: ADME, organism-based; settings: in vivo, 0.5 h; in short: as §2
Blood [20] = assay: Biodistribution in FVB mouse blood assessed per gram of tissue at 1 to 4.8 MBq, iv after 5 mins; format: ADME, organism-based; settings: in vivo; in short: as §1
Lung [21] = assay: Biodistribution in FVB mouse lung assessed per gram of tissue at 1 to 4.8 MBq, iv after 5 mins; format: ADME, organism-based; settings: in vivo; in short: as §1
Lung [22] = assay: Biodistribution in FVB mouse lung assessed per gram of tissue at 1 to 4.8 MBq, iv after 60 mins; format: ADME, organism-based; settings: in vivo, 1 h; in short: as §1
Bone [23] = assay: Biodistribution in FVB mouse bone assessed per gram of tissue at 1 to 4.8 MBq, iv after 90 mins; format: ADME, organism-based, Bone element; settings: in vivo, 1.5 h; in short: as §1
Blood [24] = assay: Biodistribution in FVB mouse blood assessed per gram of tissue at 1 to 4.8 MBq, iv after 60 mins; format: ADME, organism-based; settings: in vivo, 1 h; in short: as §1
Heart [25] = assay: Biodistribution in FVB mouse heart assessed per gram of tissue at 1 to 4.8 MBq, iv after 30 mins; format: ADME, organism-based; settings: in vivo, 0.5 h; in short: as §1
Liver [26] = assay: Biodistribution in FVB mouse liver assessed per gram of tissue at 1 to 4.8 MBq, iv after 15 mins; format: ADME, organism-based; settings: in vivo, 0.25 h; in short: as §1
Bone [27] = assay: Biodistribution in FVB mouse bone assessed per gram of tissue at 1 to 4.8 MBq, iv after 15 mins; format: ADME, organism-based, Bone element; settings: in vivo, 0.25 h; in short: as §1
Muscle tissue [28] = assay: Biodistribution in FVB mouse muscle assessed per gram of tissue at 1 to 4.8 MBq, iv after 90 mins; format: ADME, organism-based; settings: in vivo, 1.5 h; in short: as §1
Blood [29] = assay: AUC (0 to 60 mins) in wild type mouse blood at 2.8 to 5.6 MBq, iv; format: ADME, tissue-based; in short: as §3
Brain [30] = assay: Biodistribution in FVB mouse brain assessed per gram of tissue at 1 to 4.8 MBq, iv after 90 mins; format: ADME, organism-based; settings: in vivo, 1.5 h; in short: as §1
Kidney [31] = assay: Biodistribution in FVB mouse kidney assessed per gram of tissue at 1 to 4.8 MBq, iv after 5 mins; format: ADME, organism-based; settings: in vivo; in short: as §1
Pancreas [32] = assay: Biodistribution in FVB mouse pancreas assessed per gram of tissue at 1 to 4.8 MBq, iv after 15 mins; format: ADME, organism-based; settings: in vivo, 0.25 h; in short: as §2
Kidney [33] = assay: Biodistribution in FVB mouse kidney assessed per gram of tissue at 1 to 4.8 MBq, iv after 90 mins; format: ADME, organism-based; settings: in vivo, 1.5 h; in short: as §1
Spleen [34] = assay: Biodistribution in FVB mouse spleen assessed per gram of tissue at 1 to 4.8 MBq, iv after 5 mins; format: ADME, organism-based; settings: in vivo; in short: as §2
Liver [35] = assay: Biodistribution in FVB mouse liver assessed per gram of tissue at 1 to 4.8 MBq, iv after 60 mins; format: ADME, organism-based; settings: in vivo, 1 h; in short: as §1
Lung [36] = assay: Biodistribution in FVB mouse lung assessed per gram of tissue at 1 to 4.8 MBq, iv after 90 mins; format: ADME, organism-based; settings: in vivo, 1.5 h; in short: as §1
Blood [37] = assay: Biodistribution in FVB mouse blood assessed per gram of tissue at 1 to 4.8 MBq, iv after 30 mins; format: ADME, organism-based; settings: in vivo, 0.5 h; in short: as §1
Pancreas [38] = assay: Biodistribution in FVB mouse pancreas assessed per gram of tissue at 1 to 4.8 MBq, iv after 90 mins; format: ADME, organism-based; settings: in vivo, 1.5 h; in short: as §2
Spleen [39] = assay: Biodistribution in FVB mouse spleen assessed per gram of tissue at 1 to 4.8 MBq, iv after 15 mins; format: ADME, organism-based; settings: in vivo, 0.25 h; in short: as §2
[40] = Biodistribution in FVB mouse small intestine assessed per gram of tissue at 1 to 4.8 MBq, iv after 5 mins; format: ADME, organism-based; settings: in vivo; in short: as §2
Spleen [41] = assay: Biodistribution in FVB mouse spleen assessed per gram of tissue at 1 to 4.8 MBq, iv after 60 mins; format: ADME, organism-based; settings: in vivo, 1 h; in short: as §2

Drug uptake (Kidney [1]): 11.29 % ID/g
Drug uptake (Bone [2]): 1.45 % ID/g
Drug uptake (Kidney [3]): 11.34 % ID/g
Drug uptake (Spleen [4]): 7.42 % ID/g
Drug uptake (Liver [5]): 23.23 % ID/g
SUV (Brain [6]): 6.5
Activity (Brain [7]): Active
Drug uptake (Muscle tissue [8]): 0.92 % ID/g
Drug uptake (Bone [9]): 1.62 % ID/g
Ratio AUC (Brain [10]): 8.3
Drug uptake [11]: 9.42 % ID/g
Drug uptake [12]: 22.42 % ID/g
Drug uptake (Brain [13]): 0.13 % ID/g
Drug uptake (Spleen [14]): 6.34 % ID/g
Activity (Brain [15]): Active
SUV (Brain [16]): 4
Drug uptake (Heart [17]): 2.09 % ID/g
Drug uptake (Kidney [18]): 16.09 % ID/g
Drug uptake (Pancreas [19]): 8.56 % ID/g
Drug uptake (Blood [20]): 1.39 % ID/g
Drug uptake (Lung [21]): 22.5 % ID/g
Drug uptake (Lung [22]): 16.06 % ID/g
Drug uptake (Bone [23]): 1.45 % ID/g
Drug uptake (Blood [24]): 0.61 % ID/g
Drug uptake (Heart [25]): 2.86 % ID/g
Drug uptake (Liver [26]): 31.06 % ID/g
Drug uptake (Bone [27]): 1.85 % ID/g
Drug uptake (Muscle tissue [28]): 0.68 % ID/g
AUC (Blood [29]): 33.2 SUV·min
Drug uptake (Brain [30]): 0.1 % ID/g
Drug uptake (Kidney [31]): 18 % ID/g
Drug uptake (Pancreas [32]): 8.27 % ID/g
Drug uptake (Kidney [33]): 10.17 % ID/g
Drug uptake (Spleen [34]): 5.12 % ID/g
Drug uptake (Liver [35]): 25.4 % ID/g
Drug uptake (Lung [36]): 15.76 % ID/g
Drug uptake (Blood [37]): 0.63 % ID/g
Drug uptake (Pancreas [38]): 13.56 % ID/g
Drug uptake (Spleen [39]): 6.73 % ID/g
Drug uptake [40]: 5.67 % ID/g
Drug uptake (Spleen [41]): 7.18 % ID/g
Compound: COc1cc(NC(=O)c2cnc3ccccc3c2)c(C(=O)Nc2ccc(CCN3CCc4cc(OC)c(OCC[18F])cc4C3)cc2)cc1OC

Drug uptake (Kidney [1]): 23.44 % ID/g
Drug uptake (Bone [2]): 1.63 % ID/g
Drug uptake (Kidney [3]): 19.45 % ID/g
Drug uptake (Spleen [4]): 4.71 % ID/g
Drug uptake (Liver [5]): 5.35 % ID/g
SUV (Brain [6]): 5
Activity (Brain [7]): Active
Drug uptake (Muscle tissue [8]): 0.53 % ID/g
Drug uptake (Bone [9]): 1.43 % ID/g
Ratio AUC (Brain [10]): 9
Drug uptake [11]: 7.09 % ID/g
Drug uptake [12]: 12.48 % ID/g
Drug uptake (Brain [13]): 0.18 % ID/g
Drug uptake (Spleen [14]): 5.82 % ID/g
Activity (Brain [15]): Active
SUV (Brain [16]): 4.4
Drug uptake (Heart [17]): 1.19 % ID/g
Drug uptake (Kidney [18]): 24.17 % ID/g
Drug uptake (Pancreas [19]): 11.15 % ID/g
Drug uptake (Blood [20]): 1.39 % ID/g
Drug uptake (Lung [21]): 19.6 % ID/g
Drug uptake (Lung [22]): 6.16 % ID/g
Drug uptake (Bone [23]): 1.3 % ID/g
Drug uptake (Blood [24]): 0.4 % ID/g
Drug uptake (Heart [25]): 1.38 % ID/g
Drug uptake (Liver [26]): 5.99 % ID/g
Drug uptake (Bone [27]): 1.66 % ID/g
Drug uptake (Muscle tissue [28]): 0.38 % ID/g
AUC (Blood [29]): 25.6 SUV·min
Drug uptake (Brain [30]): 0.13 % ID/g
Drug uptake (Kidney [31]): 20.65 % ID/g
Drug uptake (Pancreas [32]): 9.68 % ID/g
Drug uptake (Kidney [33]): 19.98 % ID/g
Drug uptake (Spleen [34]): 4.76 % ID/g
Drug uptake (Liver [35]): 11.6 % ID/g
Drug uptake (Lung [36]): 4.09 % ID/g
Drug uptake (Blood [37]): 0.65 % ID/g
Drug uptake (Pancreas [38]): 15.21 % ID/g
Drug uptake (Spleen [39]): 5.34 % ID/g
Drug uptake [40]: 4.51 % ID/g
Drug uptake (Spleen [41]): 5.74 % ID/g
Compound: COc1cc2c(cc1OC)CN(CCc1ccc(NC(=O)c3cccc4c(=O)c5cccc(OCC[18F])c5[nH]c34)cc1)CC2
